The target of assay [1] is Estrogen receptor (Bos taurus) (UniProt Q9XSB5+P49884). Briefly: Evaluated for relative binding affinity (RBA) for calf uterine estrogen receptor. It is filed as protein assay. The method in brief:
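Calf uterine cytosol (105000g supernatant; final protein 3 mg/mL) in Tris-EDTA-azide buffer pH 7.5. Incubated with 5 nM [³H]estradiol and competitor (10⁻⁹–10⁻⁴ M) for 18 h at 4 °C. Free ligand removed with dextran-coated charcoal, bound counted by scintillation. Nonspecific binding measured with 5 μM estradiol. RBA = estradiol/competitor molar ratio at 50% displacement ×100.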

The target in assay [2] is T1, Estrogen receptor (Mus musculus) (UniProt O08537+P19785). To be noted: Uterus.
T1 sequence (O08537 whole entry, looked up): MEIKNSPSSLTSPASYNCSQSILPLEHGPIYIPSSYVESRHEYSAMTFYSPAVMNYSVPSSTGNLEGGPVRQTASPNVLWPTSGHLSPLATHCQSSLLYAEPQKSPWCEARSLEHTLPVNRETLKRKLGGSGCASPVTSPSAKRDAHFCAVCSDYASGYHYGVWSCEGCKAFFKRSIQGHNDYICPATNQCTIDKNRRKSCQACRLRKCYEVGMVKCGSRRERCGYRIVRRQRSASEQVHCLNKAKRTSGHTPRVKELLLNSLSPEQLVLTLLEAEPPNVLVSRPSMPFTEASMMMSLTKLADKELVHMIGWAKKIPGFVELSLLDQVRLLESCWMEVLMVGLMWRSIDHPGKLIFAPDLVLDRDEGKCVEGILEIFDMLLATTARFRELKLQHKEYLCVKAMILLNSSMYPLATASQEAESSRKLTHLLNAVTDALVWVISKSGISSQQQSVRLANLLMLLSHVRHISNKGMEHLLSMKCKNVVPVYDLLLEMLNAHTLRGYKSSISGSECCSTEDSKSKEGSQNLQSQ
T1 sequence (P19785 whole entry, looked up): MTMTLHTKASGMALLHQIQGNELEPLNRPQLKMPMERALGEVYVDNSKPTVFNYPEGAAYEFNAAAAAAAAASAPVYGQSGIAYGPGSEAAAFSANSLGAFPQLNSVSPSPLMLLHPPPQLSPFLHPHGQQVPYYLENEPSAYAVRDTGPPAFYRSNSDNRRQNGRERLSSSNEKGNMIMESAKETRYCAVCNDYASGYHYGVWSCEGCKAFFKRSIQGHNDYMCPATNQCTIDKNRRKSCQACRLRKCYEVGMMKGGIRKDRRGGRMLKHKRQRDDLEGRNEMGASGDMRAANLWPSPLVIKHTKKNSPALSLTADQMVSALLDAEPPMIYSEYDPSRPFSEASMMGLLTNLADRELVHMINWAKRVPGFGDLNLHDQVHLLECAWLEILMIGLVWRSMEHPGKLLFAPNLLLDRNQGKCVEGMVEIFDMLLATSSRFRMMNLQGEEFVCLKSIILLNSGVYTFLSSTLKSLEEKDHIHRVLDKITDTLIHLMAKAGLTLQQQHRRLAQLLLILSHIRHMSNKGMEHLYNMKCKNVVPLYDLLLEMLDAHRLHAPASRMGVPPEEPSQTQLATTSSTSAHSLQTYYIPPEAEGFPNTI
The target in assay [3] is T1, Estrogen receptor (Mus musculus). The note with it: Uterus. The source holds these as a separate data set.
The target is the same in assay [4]. To be noted: Uterus. The source holds these as a separate data set.
Assay [5] shares this target. To be noted: Uterus. The source holds these as a separate data set.
The test system of assay [6] is MCF7. Briefly: Reduction of cell number of hormone sensitive MCF-7 human breast cancer cells at 10e-5 M.
The test system of assay [7] is MCF7. Kind of assay: Reduction of cell number of hormone sensitive MCF-7 human breast cancer cells at 10e-6 M.
Assay [8] deals with MCF7. Briefly: Inhibition of [3H]thymidine incorporation into hormone sensitive MCF-7 human breast cancer cells at 10e-5 M. It is filed as functional. Summed up:
(§1)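 MCF-7 cells kept two weeks in medium with 5% charcoal-treated calf serum, 37 °C, 5% CO₂. About 2×10⁴ cells per well; compound added next day in 0.1% ethanol, ethanol-only controls, medium changed on day 4. Cells counted on day 7 by Coulter counter; [³H]thymidine 1 μCi/well for 2 h. Mean of six dishes.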

In assay [9] the test system is MCF7. Briefly: Inhibition of [3H]thymidine incorporation into hormone sensitive MCF-7 human breast cancer cells at 10e-6 M. The class given is functional. The method in brief:
as §1
Background: Uptake of a labelled nucleoside into DNA is a usual measure of proliferation.

In assay [10] the target is T1, Estrogen receptor (Mus musculus). Briefly: Uterotrophic activity in mice as uterus dry weight (mg)/body weight (g) *100 at 1 ug. It is filed as functional, tissue-based. The method in brief:
(§2)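 Immature 19-day-old female NMRI mice, 10 per group. Compound in olive oil injected sc on 3 consecutive days, dose per animal; vehicle-only controls, estrone as reference. Killed 24 h after last injection. Uteri fixed in Bouin solution, dried at 100 °C for 24 h. Value = uterine dry weight (mg)/body weight (g) ×100, mean of 10 animals ± SD.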

The target is the same in assay [11]. Kind of assay: Uterotrophic activity in mice as uterus dry weight (mg)/body weight (g) *100 at 5 ug. The class given is functional, tissue-based. The method in brief: as §2
The target is the same in assay [12]. Briefly: Uterotrophic activity in mice as uterus dry weight (mg)/body weight (g) *100 at 0.2 ug. It is filed as functional, tissue-based. The method in brief: as §2
The target is the same in assay [13]. Kind of assay: Uterotrophic activity in mice as uterus dry weight (mg)/body weight (g) *100 at 25 ug. It is filed as functional, tissue-based. Summed up:
as §2

For assay [14] the target is unchanged. Briefly: Uterotrophic activity in mice as uterus dry weight (mg)/body weight (g) *100 at 125 ug. The class given is functional, tissue-based. The method in brief:
as §2

This note sets out measurements from ChEMBL document CHEMBL1123415, “Benzo[a]carbazole derivatives. Synthesis, estrogen receptor binding affinities, and mammary tumor inhibiting activity” (1986).

In assay [1], `CCCCn1c2c(c3ccc(O)cc31)CCc1cc(O)ccc1-2` came in with a relative binding affinity (RBA) of 9.5.

On to `C[C@]12CC[C@@H]3c4ccc(O)cc4CC[C@H]3[C@@H]1CCC2=O`, for which the Effect was 46.9 in assay [2], 46.9 in assay [3], 42.5 in [4] and 48.6 in assay [5].

In the case of `CCn1c2c(c3cc(O)ccc31)CCc1cc(O)ccc1-2`, the cell number with MCF7 [6] came out at 4600; with MCF7 [7], 28200. Moreover, the values for the Activity with MCF7 [8] and in the assay with MCF7 [9] were 760 and 25840, respectively. In assay [1], this compound came in with a relative binding affinity (RBA) of 13.

For the compound `Cn1c2c(c3ccc(O)cc31)CCc1cc(O)ccc1-2`, in assay [1], the relative binding affinity (RBA) turned out to be 9.6.

In the case of `CCCCn1c2cc(O)ccc2c2ccc3cc(O)ccc3c21`, in assay [1], the relative binding affinity (RBA) is 2.3.

In assay [1], `CCn1c2c(c3ccccc31)CCc1cc(O)ccc1-2` registered a relative binding affinity (RBA) of 1.8.

Consider `CCn1c2c(c3ccc(OC(C)=O)cc31)CCc1cc(OC(C)=O)ccc1-2`, for which the Activity in [10] came out at 29.3; in assay [11], 45.8; in assay [12], 20.3; in assay [13], 43.9.

Take `Cn1c2cc(O)ccc2c2ccc3cc(O)ccc3c21`: in assay [1], the relative binding affinity (RBA) turned out to be 9.5.

In the case of `CCCn1c2cc(O)ccc2c2ccc3cc(O)ccc3c21`, the relative binding affinity (RBA) in assay [1] came to 13.

As to `CCn1c2ccccc2c2ccc3cc(O)ccc3c21`, the relative binding affinity (RBA) in [1] is 0.33.

`CCn1c2cc(O)ccc2c2ccc3ccc(O)cc3c21` had a relative binding affinity (RBA) in assay [1] of 3.6.

`CCn1c2cc(OC(C)=O)ccc2c2ccc3cc(OC(C)=O)ccc3c21`: the Effect in [10] worked out at 28.5; in [11], 38.5; in [12] it was 21.6; in assay [14], 46; in assay [13], 38.7.

Regarding `CCn1c2c(c3cc(O)ccc31)CCc1c(O)cccc1-2`, in assay [1], the relative binding affinity (RBA) came out at 1.9.

`CCn1c2c(c3ccc(O)cc31)CCc1ccccc1-2` had a relative binding affinity (RBA) in assay [1] of 0.8.

Turning to `CCn1c2c(c3cc(O)ccc31)CCc1ccccc1-2`, the relative binding affinity (RBA) in [1] is 0.06.
